The source of these data is publication PMC6843717 (ACS Omega, 2019).

Data set [1] can be described thus: MBQ-167 distribution in mouse mammary tumors. Conditions: 2.5 mg/kg BW 24 h prior to sacrifice, 3-month multiple low-dose regimen. It counts as in vivo, SCID mice. The gist of the method:
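Female SCID mice, 4 weeks old, received 2 × 10^6 GFP-tagged MDA-MB-468 cells into the mammary fat pad. After 1 week, vehicle or 2.5 mg/kg ip was given three times weekly for 3 months. Twenty-four hours after the last dose, five mice per arm got 10 mg/kg 30 min before sacrifice. Tumours were saline-flushed, snap-frozen, homogenized, extracted and quantified by SFC-MS/MS (n = 5).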

A further data set concerns Cdc42. Particulars: read-out: IC50 for Cdc42 activation; cited from earlier work.

The term IC50 denotes the point on the concentration scale where inhibition reaches its midpoint. As to `CCn1c2ccccc2c2cc(-n3nncc3-c3ccccc3)ccc21` [MBQ-167], the “detection of MBQ-167 in tumor” value in data set [1] is recorded as “not detected”. Moreover, the IC50 in the data set with Cdc42 is […].
